The values that follow come from ChEMBL document CHEMBL1124862 (J Med Chem, 1990).

Some results are limits rather than exact numbers.

In general, IC50 refers to the concentration that gives 50% inhibition. By EC50 is commonly meant the concentration needed to bring the measured effect to its halfway point.

Assay [1] addresses T1, 5-hydroxytryptamine receptor 1A (Rattus norvegicus, UniProt P19327).
T1 sequence (P19327 whole entry): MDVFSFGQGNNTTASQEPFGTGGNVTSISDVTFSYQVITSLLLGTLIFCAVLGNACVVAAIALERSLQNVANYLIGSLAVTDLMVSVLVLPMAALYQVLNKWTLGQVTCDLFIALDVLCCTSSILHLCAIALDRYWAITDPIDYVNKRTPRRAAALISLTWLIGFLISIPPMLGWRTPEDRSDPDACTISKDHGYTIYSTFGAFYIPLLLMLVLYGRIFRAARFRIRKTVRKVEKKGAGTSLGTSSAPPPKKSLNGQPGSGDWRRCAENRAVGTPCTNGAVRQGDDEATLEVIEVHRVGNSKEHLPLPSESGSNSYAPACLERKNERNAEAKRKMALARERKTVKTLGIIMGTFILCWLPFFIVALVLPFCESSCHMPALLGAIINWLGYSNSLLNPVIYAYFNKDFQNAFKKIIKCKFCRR
Nature of the assay: Displacement of [3H]8-OH-DPAT from rat cortex 5-hydroxytryptamine 1A receptor.

For assay [2], the target named is T2, 5-hydroxytryptamine receptor 1B (Rattus norvegicus, UniProt P28564). Nature of the assay: Inhibitory activity against 5-hydroxytryptamine 1B receptor of rat cortex using [3H]5-HT. Summed up:
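Competition binding in rat cortex membranes, using the radioligand named in each line at a concentration of approximately its K_D.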

For assay [3], the target named is Serotonin 2 (5-HT2) receptor (Rattus norvegicus, UniProt P30994+P08909+P14842). Description: Compound was evaluated for its inhibitory activity against 5-hydroxytryptamine 2 receptor of rat anterior cortex using [3H]ketanserin as the radioligand.
Assay [4] addresses T2, 5-hydroxytryptamine receptor 1B. Nature of the assay: Inhibitory activity against 5-hydroxytryptamine 1B receptor of rat cortex using [3H]5-HT as the radioligand.
For the next assay, the target named is 5-HT1A receptor (Cavia porcellus, UniProt A0A286Y074). Nature of the assay: Inhibition of Forskolin-stimulated adenylate cyclase activity against 5-hydroxytryptamine 1A receptor of guinea pig hippocampus. Type of assay: functional, tissue-based. An outline of the steps: (§1)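 Washed membranes came from guinea pig hippocampus, rat substantia nigra or guinea pig substantia nigra. They were incubated at 30 °C with [α-³²P]ATP, 3 μM forskolin and varying agonist concentrations. The reaction was stopped with 3% SDS. [³²P]cAMP was isolated by two-column chromatography and counted by scintillation, in pmol/mg protein/min. Points were run in triplicate, and EC50 came from at least three experiments.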

For another assay, the species on record is Rattus norvegicus. Description: Effect of direct injection into the PVN (paraventricular medial hypothalamus) of rats on feeding behavior and the inhibition of food intake. The assay is classed as functional. Summed up:
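Seven days later they were food-deprived for 24 h with water available. Each rat received a PVN infusion at 1 μL/min of test agent (16 μg) or 5-HT (32 μg) in 0.9% NaCl, or vehicle. Food eaten over 30 min was weighed. Groups were compared by two-tailed t test, and rats with misplaced cannulae were excluded after histology.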

Assay [5] addresses T2, 5-hydroxytryptamine receptor 1B. Description: Inhibition of Forskolin-stimulated adenylate cyclase activity against 5-hydroxytryptamine 1B receptor of rat substantia nigra. Type of assay: functional. An outline of the steps: as §1
The target in assay [6] is 5-hydroxytryptamine receptor 1D (Cavia porcellus, UniProt Q60484). Nature of the assay: Inhibition of Forskolin-stimulated adenylate cyclase activity against 5-hydroxytryptamine 1D receptor of guinea pig substantia nigra. An outline of the steps: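 Washed membranes from freshly dissected guinea pig substantia nigra, incubated at 30 °C with [α-³²P]ATP plus 3 μM forskolin and varying agonist concentrations. Reaction stopped with 3% SDS. [³²P]cAMP separated from [³²P]ATP on two columns and counted by liquid scintillation, as pmol/mg protein/min. EC50 from at least three experiments, each in triplicate.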
5-hydroxytryptamine receptor 1D, sequence (Q60484 whole entry): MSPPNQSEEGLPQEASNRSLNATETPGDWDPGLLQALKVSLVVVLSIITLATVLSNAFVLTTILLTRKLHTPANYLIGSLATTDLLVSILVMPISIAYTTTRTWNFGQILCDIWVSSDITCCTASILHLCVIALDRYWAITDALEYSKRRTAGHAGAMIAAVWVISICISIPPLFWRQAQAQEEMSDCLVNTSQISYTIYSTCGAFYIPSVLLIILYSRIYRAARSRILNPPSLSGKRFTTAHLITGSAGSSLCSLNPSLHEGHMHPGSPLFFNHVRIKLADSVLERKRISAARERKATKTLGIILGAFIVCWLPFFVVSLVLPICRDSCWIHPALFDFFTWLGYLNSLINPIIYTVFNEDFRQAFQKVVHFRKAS

T2 sequence (P28564 whole entry): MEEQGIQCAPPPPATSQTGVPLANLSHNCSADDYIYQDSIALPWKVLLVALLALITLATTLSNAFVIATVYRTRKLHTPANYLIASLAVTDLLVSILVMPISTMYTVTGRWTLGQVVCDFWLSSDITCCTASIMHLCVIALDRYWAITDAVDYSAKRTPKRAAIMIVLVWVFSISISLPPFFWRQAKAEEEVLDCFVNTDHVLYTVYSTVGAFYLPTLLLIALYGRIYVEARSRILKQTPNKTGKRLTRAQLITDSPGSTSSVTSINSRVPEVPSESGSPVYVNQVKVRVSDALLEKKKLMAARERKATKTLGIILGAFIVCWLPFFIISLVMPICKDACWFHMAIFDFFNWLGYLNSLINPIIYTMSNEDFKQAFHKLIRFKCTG

Regarding `Oc1ccc2[nH]cc(C3=CCNCC3)c2c1`, the half-maximal inhibitory concentration (IC50) in assay [1] came out at 30 nM; in assay [2] it was 1.2 nM.

As for `N#Cc1ccc2[nH]cc(C3=CCNCC3)c2c1`, the IC50 in assay [1] came out at 32 nM; in assay [2], 0.8 nM.

For the compound `Fc1ccc2[nH]cc(C3=CCNCC3)c2c1`, the IC50 in assay [1] turned out to be 65 nM; in assay [2], 1.9 nM.

`CN1CCN(c2nc3cc(C(F)(F)F)ccc3n3cccc23)CC1`: the figures for the IC50 in assay [3], in assay [1] and in assay [2] were 6800 nM, 19 nM and 150 nM, respectively.

On to `FC(F)(F)c1cccc(N2CCNCC2)c1`, for which the IC50 in assay [3] is 570 nM; in assay [1], 290 nM; in assay [2], 27 nM.

Regarding `Brc1ccc2[nH]cc(C3=CCNCC3)c2c1`, the values for the IC50 in assay [1] and in assay [2] were 13 nM and 3.2 nM, respectively.

For the compound `C1=C(c2c[nH]c3ccccc23)CCNC1`, the IC50 in assay [4] was 3.7 nM; in assay [1] it was 140 nM.

In the case of `FC(F)(F)c1ccc2c(c1)nc(N1CCNCC1)c1cccn12`, the IC50 in assay [3] is greater than 10000 nM; in assay [1] it was 37 nM; in assay [2], 21 nM.

For `Clc1ccc2[nH]cc(C3=CCNCC3)c2c1`, the results for the concentration for half-maximal inhibition (IC50) in assay [1] and in assay [2] were 26 nM and 3.3 nM, respectively.

Regarding `O=[N+]([O-])c1ccc2[nH]cc(C3=CCNCC3)c2c1`, the half-maximal inhibitory concentration (IC50) came out at 36 nM in assay [1] and 3.5 nM in assay [2].

In the case of `Oc1ccc2[nH]cc(C3=CCNCC3)c2n1`, the concentration for half-maximal inhibition (IC50) in assay [3] was greater than 10000 nM; in assay [1], 3000 nM; in assay [2], 15 nM. Further, the EC50 on 5-HT1A receptor is greater than 10000 nM; in assay [5], 56 nM. This compound gave a g/30min in the assay listed under Rattus norvegicus of 0.12.

On to `COc1ccc2[nH]cc(C3=CCNCC3)c2c1` [RU-24969], for which the IC50 in assay [2] turned out to be 2 nM.

`NCCc1c[nH]c2ccc(O)cc12` [SEROTONIN] returned a g/30min in the assay listed under Rattus norvegicus of 1.15. In assay [6], this compound came in with a concentration giving a half-maximal response (EC50) of 16 nM.
